For ten compounds, MIC50 and half-life results are on record in ChEMBL document CHEMBL1128473, “[(Biaryloxy)alkyl]isoxazoles: picornavirus inhibitors” (J Med Chem, 1995).

Values after ≈ are worked out from the molar mass of the structure shown.

The test system of data set [1] is Human rhinovirus sp. The data set can be described thus: Concentration inhibiting 50% of the serotypes tested to 50% of the viral concentration of untreated controls following 72 hr of exposure. In kind it is functional. In outline: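 Tissue culture infectious dose (TCID50) assay against a panel of 10 human rhinovirus serotypes. For each serotype, the viral concentration was compared with untreated controls after 72 h of compound exposure. MIC50 is the compound concentration at which half of the serotypes tested are reduced to 50% of the untreated-control viral concentration.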

A short description of data set [2]: Metabolic stability expressed as half life values was monitored in vitro liver microsomal assay. In kind it is ADME, Microsome. To be noted: liver microsomes. For orientation: Microsomes from liver hold many membrane-bound enzymes, among them those of drug oxidation.

`Cc1cc(CCCOc2c(C)cc(-c3ccc(C#N)cc3)cc2C)on1`: in data set [1], the MIC50 worked out at 0.26 µM (≈ 0.0901 µg/mL).

For `Cc1cc(CCCOc2c(C)cc(-c3ccc([N+](=O)[O-])cc3)cc2C)on1`, in data set [1], the MIC50 stood at 0.76 µM (≈ 0.278 µg/mL).

In turn, `Cc1cc(CCCOc2c(C)cc(-c3cccc(F)c3)cc2C)on1` displayed an MIC50 in data set [1] of 0.32 µM (≈ 0.109 µg/mL).

For the compound `Cc1cc(CCCOc2c(C)cc(-c3cccc(CO)c3)cc2C)on1`, the MIC50 in data set [1] was 0.23 µM (≈ 0.0808 µg/mL).

The compound `Cc1cccc(-c2cc(C)c(OCCCc3cc(C)no3)c(C)c2)c1` came in with a half-life in data set [2] of over 3.33 h. In data set [1], this compound displayed an MIC50 of 0.23 µM (≈ 0.0772 µg/mL).

Compound `Cc1cc(CCCOc2c(C)cc(-c3cccc(C#N)c3)cc2C)on1` yielded an MIC50 in data set [1] of over 8.9 µM.

`Cc1cc(CCCOc2c(C)cc(-c3cccc([N+](=O)[O-])c3)cc2C)on1` came in with an MIC50 in data set [1] of 0.35 µM (≈ 0.128 µg/mL).

Regarding `COc1cccc(-c2cc(C)c(OCCCc3cc(C)no3)c(C)c2)c1`, the MIC50 in data set [1] was found to be 0.23 µM (≈ 0.0808 µg/mL).

In data set [1], `Cc1cc(CCCOc2c(C)cc(-c3ccc(Cl)cc3)cc2C)on1` came in with an MIC50 of 0.12 µM (≈ 0.0427 µg/mL).

With `Cc1cc(CCCOc2c(C)cc(-c3ccc(C(F)(F)F)cc3)cc2C)on1`, in data set [1], the MIC50 was 1.7 µM (≈ 0.662 µg/mL).

The half-life is how long it takes for the measured level to halve. Lower therefore signals fast loss.
